Structures are written as SMILES. Activity calls are given as the source filed them. The rule behind the calls is not given here.

Assay [1] deals with T1, Ubiquitin carboxyl-terminal hydrolase isozyme L5 (Homo sapiens, UniProt Q9Y5K5).
T1 sequence (Q9Y5K5 whole entry): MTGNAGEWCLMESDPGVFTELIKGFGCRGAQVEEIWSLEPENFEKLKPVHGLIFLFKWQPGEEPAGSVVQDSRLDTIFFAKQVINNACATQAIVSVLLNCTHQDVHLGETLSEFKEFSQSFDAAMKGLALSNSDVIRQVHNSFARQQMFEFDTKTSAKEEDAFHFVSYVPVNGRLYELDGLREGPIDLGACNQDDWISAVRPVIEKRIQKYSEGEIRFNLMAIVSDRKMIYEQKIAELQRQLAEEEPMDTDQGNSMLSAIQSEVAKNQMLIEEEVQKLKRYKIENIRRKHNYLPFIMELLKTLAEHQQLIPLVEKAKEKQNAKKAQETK
Nature of the assay: Inhibition of N-terminal His6-tagged recombinant human UCHL5 expressed in Escherichia coli BL21 (DE3) codon cells assessed as reduction in cleavage of Ubiquitin-Rhodamine110-glycine to Ubiquitin and Rhodamine110-glycine using Ub-Rho 110 as substrate incubated for 30 mins by fluorescence based assay. In short, it runs like this:
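His-tagged human UCHL5 from pET151 in E. coli BL21(DE3) codon+ RIL, Ni-NTA purified; 0.464 nM enzyme, 1 μM Ub-Rho in 50 mM Tris-HCl pH 7.5, 150 mM NaCl, 0.1 mg/ml ovalbumin, 0.5 mM EDTA, 2.5 mM DTT; started by enzyme addition.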

Assay [2] deals with T2, Ubiquitin carboxyl-terminal hydrolase isozyme L5 (Homo sapiens) (UniProt Q9Y5K5).
T2 sequence (whole entry): T1 sequence (Q9Y5K5 whole entry)
The experiment in a line: Potency index, ratio of (R)-tiaprofenic acid IC50 to test compound IC50 for inhibition of N-terminal His6-tagged recombinant human UCHL5 expressed in Escherichia coli BL21 (DE3) codon cells incubated for 30 mins by fluorescence based assay.

The species named for assay [3] is Homo sapiens. Nature of the assay: Inhibition of N-terminal His6-tagged recombinant human UCHL5 […] N-terminal GST/His6-tagged RPN13 in Escherichia coli BL21 (DE3) codon cells assessed as reduction in cleavage of Ubiquitin-Rhodamine110-glycine to Ubiquitin and Rhodamine110-glycine using Ub-Rho 110 as substrate at 100 uM incubated for 30 mins by fluorescence based assay relative to control. In short, it runs like this: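 UCHL5 (0.464 nM, His-tagged, Ni-NTA purified from E. coli) combined with separately expressed Rpn13 (915 nM); each derivative tested at 100 μM. Buffer 50 mM Tris-HCl pH 7.5, 150 mM NaCl, 0.1 mg/ml ovalbumin, 0.5 mM EDTA, 2.5 mM DTT. Reaction started with UCHL5; Ub-Rho 1 μM; fluorescence ex 485/em 535 nm read over 30 min at RT. n = 2 independent experiments.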

Assay [4] has as its target T2, Ubiquitin carboxyl-terminal hydrolase isozyme L5 (Homo sapiens). Nature of the assay: Inhibition of UCHL5 in human MDA-MB-231 cells assessed as reduction in enzyme-Ub-VS conjugation at 25 to 50 uM preincubated for 30 mins followed by incubation with Ub-VS for 11 mins in presence of Ub-VS by Western blot analysis. The format is cell-based. Conditions: dose 25-50 µM, time 41.0 min. In short, it runs like this:
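Lysate (20 μg protein) preincubated with inhibitor 30 min at RT in same buffer without detergent, then Ub-VS 1 μM for 11 min at RT; SDS quench, 12% SDS-PAGE, anti-UCHL5 and β-actin blot; 2 independent experiments.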

Assay [5] deals with Ubiquitin carboxyl-terminal hydrolase isozyme L1 (Homo sapiens) (UniProt P09936). The experiment in a line: (§1) Inhibition of recombinant human N-terminal MET and His6-tagged UCHL1 (Gln2 to Ala223 residues) expressed in Escherichia coli assessed as reduction in cleavage of Ubiquitin-Rhodamine110-glycine to Ubiquitin and Rhodamine110-glycine using Ub-Rho 110 as substrate incubated for 30 mins by fluorescence based assay. A digest of the protocol: (§2)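 Commercial enzymes at UCHL1 1.2 nM or UCHL3 32 pM, with 1 μM Ub-Rho in 50 mM Tris-HCl pH 7.5, 150 mM NaCl, 0.1 mg/ml ovalbumin, 0.5 mM EDTA, 2.5 mM DTT.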

The target of assay [6] is T3, Ubiquitin carboxyl-terminal hydrolase isozyme L1 (Homo sapiens, UniProt P09936).
T3 sequence (P09936 whole entry): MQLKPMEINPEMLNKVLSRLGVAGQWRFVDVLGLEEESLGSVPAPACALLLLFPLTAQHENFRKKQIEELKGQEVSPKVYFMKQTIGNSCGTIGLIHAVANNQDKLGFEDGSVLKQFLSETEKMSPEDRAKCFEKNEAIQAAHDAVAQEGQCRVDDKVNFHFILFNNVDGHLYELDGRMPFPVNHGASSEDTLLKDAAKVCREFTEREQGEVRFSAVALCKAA
The assay is described as §1. In short, it runs like this: as §2

The target of assay [7] is T4, Ubiquitin carboxyl-terminal hydrolase isozyme L3 (Homo sapiens) (UniProt P15374).
T4 sequence (whole entry): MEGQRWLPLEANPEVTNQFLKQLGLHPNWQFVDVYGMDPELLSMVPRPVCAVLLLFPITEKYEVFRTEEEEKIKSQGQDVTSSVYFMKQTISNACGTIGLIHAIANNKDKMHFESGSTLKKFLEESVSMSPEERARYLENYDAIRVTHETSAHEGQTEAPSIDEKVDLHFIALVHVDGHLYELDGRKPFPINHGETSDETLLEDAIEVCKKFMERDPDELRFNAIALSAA
Nature of the assay: (§3) Inhibition of recombinant human UCHL3 assessed as reduction in cleavage of Ubiquitin-Rhodamine110-glycine to Ubiquitin and Rhodamine110-glycine using Ub-Rho 110 as substrate incubated for 30 mins by fluorescence based assay. In short, it runs like this: as §2

For assay [8], the target named is T5, Ubiquitin carboxyl-terminal hydrolase isozyme L3 (Homo sapiens, UniProt P15374).
T5 sequence (P15374 whole entry): T4 sequence (whole entry)
Described as §3. In short, it runs like this: as §2

Turning to `CC(=O)Nc1ccc(-c2cn(Cc3cc(C(=O)O)cc(-c4ccccc4C(=O)O)c3)nn2)cc1`, the half-maximal inhibitory concentration (IC50) in assay [1] is 80.9 µM. For the compound `CC(C(=O)O)c1ccc(C(=O)c2cccc(-c3ccccc3C(=O)O)c2)s1` (stereo not given), in assay [1], the 50% inhibitory concentration (IC50) stood at 89.1 µM. In assay [2], the Ratio IC50 was 33. Regarding `O=C(O)c1cc(Cn2cc(-c3ccc(NC(=O)c4ccccc4)cc3)nn2)cc(-c2ccccc2C(=O)O)c1`, the IC50 in assay [1] came out at 215 µM. For the compound `Nc1cccc(-c2cn(Cc3cc(C(=O)O)cc(-c4ccccc4C(=O)O)c3)nn2)c1`, the IC50 in assay [1] stood at 72.6 µM. Regarding `O=C(O)c1cc(Cn2cc(-c3cccnc3)nn2)cc(-c2ccccc2C(=O)O)c1`, the IC50 in assay [1] was 252 µM. Consider `NS(=O)(=O)Nc1ccc(-c2cn(Cc3cc(C(=O)O)cc(-c4ccccc4C(=O)O)c3)nn2)cc1`, for which, in assay [1], the IC50 was 84.5 µM. Consider `Nc1ccc(-c2cn(Cc3cc(C(=O)O)cc(-c4cccc(C(=O)O)c4)c3)nn2)cc1`, for which the concentration for half-maximal inhibition (IC50) in assay [1] was 32.9 µM; in assay [6], 92 µM; in assay [8] it was 74 µM. Moreover, the inhibition in assay [3] is 70%; in assay [5], “Dose-dependent effect”; in assay [7], “Dose-dependent effect”. For the same compound, in assay [4], the inhibition entry was “Active”.

In the case of `Nc1ccc(-c2cn(Cc3cc(C(=O)O)cc(-c4ccccc4C(=O)O)c3)nn2)cc1`, the 50% inhibitory concentration (IC50) in assay [1] worked out at 80.5 µM.

Take `CC(=O)Nc1cccc(-c2cn(Cc3cc(C(=O)O)cc(-c4ccccc4C(=O)O)c3)nn2)c1`: the IC50 in assay [1] came to 96.2 µM. In the case of `Nc1ccc(-c2cn(Cc3cc(C(=O)O)cc(-c4ccc(C(=O)O)cc4)c3)nn2)cc1`, the IC50 in assay [1] is 284 µM.

Consider `CC(C(=O)O)c1ccc(C(=O)c2ccccc2)s1` (stereo not given) [TIAPROFENIC ACID], for which the IC50 in assay [1] is 2950 µM. Still for that read-out and setting: for `CC(C(=O)O)c1ccc(C(=O)c2cccc(-c3occc3C(=O)O)c2)s1` (stereo not given) the value was 75.7 µM. On the same count and under the same terms, for `Nc1ccc(-c2cn(Cc3cccc(-c4ccccc4C(=O)O)c3)nn2)cc1` the value was 116 µM.

The record behind these values is ChEMBL document CHEMBL4680319, “Synthesis and evaluation of tiaprofenic acid-derived UCHL5 deubiquitinase inhibitors” (Bioorg Med Chem, 2021).
